This is an account of results in ChEMBL document CHEMBL4616587, “Kolavenic acid analog restores growth in HSET-overproducing fission yeast cells and multipolar mitosis in MDA-MB-231 human cells” (Bioorg Med Chem, 2020).

Active and inactive are the calls of the source. The calls are words filed in the database; no cut-off is given here. A value given as a limit tells only on which side of the number the result lay.

In test [1] the test system is Schizosaccharomyces pombe. In words: Inhibition of HSET in Schizosaccharomyces pombe TY27 overexpressing GFP-HSET assessed as inhibition of HSET overproduction-induced lethality by measuring increase in cell viability at 0.25 uM incubated for 2 to 3 days relative to control.
The test system of test [2] is Schizosaccharomyces pombe. In words: Inhibition of HSET in Schizosaccharomyces pombe TY27 overexpressing GFP-HSET assessed as reversion of HSET-induced lethal abnormal monopolar spindle formation to bipolar formation by measuring cells containing monopolar spindles at 0.1 ug/ml incubated for 2 days by wide field inverted epifluorescence microscopic method (reference value: 76%). Further details: scale not given: the % may be the effect or the level left.

Test [3] concerns the target T1, Kinesin-like protein KIFC1 (Homo sapiens) (UniProt Q9BW19).
T1 sequence (whole entry): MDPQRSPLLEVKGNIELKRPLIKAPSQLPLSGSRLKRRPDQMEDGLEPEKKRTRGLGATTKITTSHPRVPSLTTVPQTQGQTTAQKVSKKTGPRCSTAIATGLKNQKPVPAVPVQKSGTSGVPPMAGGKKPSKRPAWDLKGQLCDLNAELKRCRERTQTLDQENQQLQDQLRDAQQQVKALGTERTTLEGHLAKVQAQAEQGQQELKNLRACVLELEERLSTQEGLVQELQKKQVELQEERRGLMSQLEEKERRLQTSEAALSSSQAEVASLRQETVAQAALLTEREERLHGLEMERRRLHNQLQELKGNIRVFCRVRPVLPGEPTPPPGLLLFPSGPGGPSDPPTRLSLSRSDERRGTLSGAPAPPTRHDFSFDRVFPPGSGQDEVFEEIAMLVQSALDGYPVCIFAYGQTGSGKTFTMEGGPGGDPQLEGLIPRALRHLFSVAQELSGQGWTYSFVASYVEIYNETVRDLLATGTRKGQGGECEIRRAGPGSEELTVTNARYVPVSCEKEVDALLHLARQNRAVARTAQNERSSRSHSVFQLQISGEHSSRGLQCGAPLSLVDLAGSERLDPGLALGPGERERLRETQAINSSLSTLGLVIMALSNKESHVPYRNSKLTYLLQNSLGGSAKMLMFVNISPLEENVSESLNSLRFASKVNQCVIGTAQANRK
The experiment in a line: Inhibition of HSET in human MDA-MB-231 cells overexpressing HSET and possessing supernumerary centrosomes assessed as inhibition of centrosome clustering by measuring bipolar spindle formation at 20 uM incubated for 24 hrs by Hoechst 33342 staining based fluorescence microscopic method relative to control. Further details: scale not given: the % may be the effect or the level left. It counts as cell-based.

Test [4] deals with T1, Kinesin-like protein KIFC1 (Homo sapiens). The experiment in a line: Inhibition of HSET in human MDA-MB-231 cells overexpressing HSET and possessing supernumerary centrosomes assessed as inhibition of centrosome clustering by measuring bipolar spindle formation at 40 uM incubated for 24 hrs by Hoechst 33342 staining based fluorescence microscopic method relative to control. It counts as cell-based. Further details: scale not given: the % may be the effect or the level left.

For test [5] the target is unchanged. The experiment in a line: Inhibition of HSET in human MDA-MB-231 cells overexpressing HSET and possessing supernumerary centrosomes assessed as inhibition of centrosome clustering by measuring increase in multipolar spindle formation at 20 uM incubated for 24 hrs by Hoechst 33342 staining based fluorescence microscopic method relative to control. Format: cell-based. Further details: scale not given: the % may be the effect or the level left.

Test [6] has the same target. In words: Inhibition of HSET in human MDA-MB-231 cells overexpressing HSET and possessing supernumerary centrosomes assessed as inhibition of centrosome clustering by measuring increase in multipolar spindle formation incubated for 24 hrs by Hoechst 33342 staining based fluorescence microscopic method. Format: cell-based.
The subject of a further test is MDA-MB-231. The experiment in a line: Antiproliferative activity against human MDA-MB-231 cells assessed as inhibition of cell viability incubated for 48 hrs by MTT assay. It counts as functional, cell-based. The following applies: MDA-MB-231, 48 h. On the technique in general: Tetrazolium dyes change colour on reduction, which living cells bring about.
For test [7], the system named is Schizosaccharomyces pombe. The experiment in a line: Inhibition of HSET in Schizosaccharomyces pombe TY27 overexpressing GFP-HSET assessed as inhibition of HSET overproduction-induced lethality by measuring cell growth at 0.25 uM incubated for 2 to 3 days (reference value: 8%). Further details: scale not given: the % may be the effect or the level left.
Test [8] deals with T1, Kinesin-like protein KIFC1 (Homo sapiens). The experiment in a line: Inhibition of HSET in human MDA-MB-231 cells overexpressing HSET and possessing supernumerary centrosomes assessed as inhibition of centrosome clustering by measuring increase in multipolar spindle formation at 40 uM incubated for 24 hrs by Hoechst 33342 staining based fluorescence microscopic method relative to control. It counts as cell-based. On the set-up: scale not given: the % may be the effect or the level left.

For another test, the system named is WI-38. In words: Antiproliferative activity against human WI38 cells assessed as inhibition of cell viability incubated for 48 hrs by MTT assay. It counts as functional, cell-based. The following applies: WI-38, 48 h.
The subject of test [9] is Schizosaccharomyces pombe. In words: Inhibition of HSET in Schizosaccharomyces pombe TY27 overexpressing GFP-HSET assessed as inhibition of HSET overproduction-induced lethality by measuring cell viability at 0.25 uM incubated for 2 to 3 days relative to control.
Test [10] has as its system Schizosaccharomyces pombe. The experiment in a line: Inhibition of HSET in Schizosaccharomyces pombe TY27 overexpressing GFP-HSET assessed as inhibition of HSET overproduction-induced lethal growth defects by measuring growth restoring activity incubated for 3 days by agar plate-based method. The essentials: (§1)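 Fission yeast TY27: drug-sensitive YA8 background (h+ bfr1::ura4+ pmd1::hisG leu1 ura4) carrying the pREP41-GFP-HSET plasmid, with the pREP41-GFP vector strain TY26 alongside. Simple plate assay on rich YE5S agar plates, read as restoration of growth of the HSET-overproducing cells. Screened set included SCADS Inhibitor Kits and inhibitors aimed at tubulin or Eg5.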

Test [11] deals with Schizosaccharomyces pombe. In words: Inhibition of HSET in Schizosaccharomyces pombe TY27 overexpressing GFP-HSET assessed as inhibition of HSET overproduction-induced lethal growth defects by measuring growth restoring activity at 25 ng/spot incubated for 3 days by agar plate-based method. The essentials: as §1
For test [12], the system named is Schizosaccharomyces pombe. The experiment in a line: Inhibition of HSET in Schizosaccharomyces pombe TY27 overexpressing GFP-HSET assessed as reversion of HSET-induced lethal abnormal monopolar spindle formation to bipolar formation by measuring cells containing monopolar spindles at 0.01 ug/ml incubated for 2 days by wide field inverted epifluorescence microscopic method (reference value: 76%). On the set-up: scale not given: the % may be the effect or the level left.

Test [13] has as its system Schizosaccharomyces pombe. In words: Inhibition of tubulin in Schizosaccharomyces pombe TY27 overexpressing GFP-HSET assessed as growth restoring activity incubated for 3 days by agar plate-based method. The essentials: as §1
For test [14], the system named is Schizosaccharomyces pombe. In words: Inhibition of HSET in Schizosaccharomyces pombe TY27 overexpressing GFP-HSET assessed as inhibition of HSET overproduction-induced lethality by measuring increase in cell viability at 2.8 uM incubated for 2 to 3 days relative to control.
Test [15] has as its system Schizosaccharomyces pombe. In words: Inhibition of HSET in Schizosaccharomyces pombe TY27 overexpressing GFP-HSET assessed as reversion of HSET-induced lethal abnormal monopolar spindle formation to bipolar formation by measuring cells containing monopolar spindles at 1 ug/ml incubated for 2 days by wide field inverted epifluorescence microscopic method (reference value: 76%). On the set-up: scale not given: the % may be the effect or the level left.

The test system of test [16] is Schizosaccharomyces pombe. In words: Inhibition of HSET in Schizosaccharomyces pombe TY27 overexpressing GFP-HSET assessed as inhibition of HSET overproduction-induced lethality by measuring cell viability at 2.8 uM incubated for 2 to 3 days relative to control.
The test system of test [17] is Schizosaccharomyces pombe. The experiment in a line: Inhibition of HSET in Schizosaccharomyces pombe TY27 overexpressing GFP-HSET assessed as inhibition of HSET overproduction-induced lethal growth defects by measuring growth restoring activity at 6.25 to 50 ug/spot incubated for 3 days by agar plate-based method. In a few lines: as §1
The target in test [18] is T1, Kinesin-like protein KIFC1 (Homo sapiens). In words: Inhibition of HSET in human MDA-MB-231 cells overexpressing HSET and possessing supernumerary centrosomes assessed as inhibition of centrosome clustering by measuring increase in multipolar spindle formation at 250 uM incubated for 24 hrs by Hoechst 33342 staining based fluorescence microscopic method. Format: cell-based.

Test [19] has as its system Schizosaccharomyces pombe. In words: Inhibition of HSET in Schizosaccharomyces pombe TY27 overexpressing GFP-HSET assessed as inhibition of HSET overproduction-induced lethality by measuring cell growth at 2.8 uM incubated for 2 to 3 days (reference value: 6%). Further details: scale not given: the % may be the effect or the level left.
The subject of test [20] is Schizosaccharomyces pombe. The experiment in a line: Inhibition of HSET in Schizosaccharomyces pombe TY27 overexpressing GFP-HSET assessed as inhibition of HSET overproduction-induced lethality by measuring cell viability at 3.3 uM incubated for 2 to 3 days relative to control.
The subject of test [21] is Schizosaccharomyces pombe. The experiment in a line: Inhibition of HSET in Schizosaccharomyces pombe TY27 overexpressing GFP-HSET assessed as inhibition of HSET overproduction-induced lethality by measuring cell growth at 3.3 uM incubated for 2 to 3 days (reference value: 5%). Further details: scale not given: the % may be the effect or the level left.
The subject of test [22] is Schizosaccharomyces pombe. In words: Inhibition of HSET in Schizosaccharomyces pombe TY27 overexpressing GFP-HSET assessed as inhibition of HSET overproduction-induced lethality by measuring increase in cell viability at 3.3 uM incubated for 2 to 3 days relative to control.
Test [23] deals with Schizosaccharomyces pombe. The experiment in a line: Inhibition of Eg5 in Schizosaccharomyces pombe TY27 overexpressing GFP-HSET assessed as growth restoring activity incubated for 3 days by agar plate-based method. In a few lines:
as §1

`C/C=C(\C)C(=O)O[C@@H]1C[C@@H](C)[C@@](C)(CC/C(C)=C/C(=O)O)[C@@H]2CCC=C(C)[C@]12C`: the fold change (FC) in test [1] is over 2. Further, the Activity in [2] came out at 12%; in [3], 49%; in test [4], 23%; in [5], 44%; in test [7], 13%; in test [8], 77%. Also, the Activity in test [9] amounted to 89%; in [12] it was 53%. Further, the inhibition entry in test [6] was “Dose-dependent effect”. Also, the IC50 was 81.9 µM in the test on MDA-MB-231 and 100 µM in the test on WI-38. For the same compound, in test [10], the “growth restoration (qualitative)” value is “Dose-dependent effect”. The inhibition result in test [11] is “inactive”.

`CC[C@]1(O)C[C@H]2CN(CCc3c([nH]c4ccccc34)[C@@](C(=O)OC)(c3cc4c(cc3OC)N(C)[C@H]3[C@@](O)(C(=O)OC)[C@H](OC(C)=O)[C@]5(CC)C=CCN6CC[C@]43[C@@H]65)C2)C1`: in test [13], the inhibition result is “inactive”.

For the compound `COC(=O)Nc1nc2cc(C(=O)c3cccs3)ccc2[nH]1`, the inhibition entry in [13] is “inactive”.

On to `COc1cccc2c1C(=O)c1c(O)c3c(c(O)c1C2=O)C[C@@](O)(C(=O)CO)C[C@@H]3O[C@H]1C[C@H](N)[C@H](O)[C@H](C)O1` [DOXORUBICIN], for which the IC50 in the test with MDA-MB-231 was determined as 4.4 µM.

As for `CC(=O)O[C@@H]1C[C@@]2(C)C(C)=CCC[C@@H]2[C@@](C)(CC/C(C)=C/C(=O)O)[C@@H]1C`, in test [14], the fold change (FC) was over 2. Also, the Activity in [2] was determined as 49%; in test [15] it was 11%; in [16], 81%; in test [19], 8%. The inhibition entry in test [17] and in test [18] was “inactive” each time. The half-maximal inhibitory concentration (IC50) in the test with MDA-MB-231 worked out at 261 µM; with WI-38 it was 265 µM. Moreover, in test [10], the “growth restoration (qualitative)” value is “Dose-dependent effect”.

For the compound `CC(=O)O[C@H]1C(=O)[C@@]2(C)[C@H]([C@H](OC(=O)c3ccccc3)[C@]3(O)C[C@H](OC(=O)[C@H](O)[C@@H](NC(=O)c4ccccc4)c4ccccc4)C(C)=C1C3(C)C)[C@]1(OC(C)=O)CO[C@@H]1C[C@@H]2O`, the inhibition entry in [13] is “inactive”.

Consider `CC1=CCC[C@@H]2[C@@](C)(CC/C(C)=C/C(=O)O)[C@H](C)CC[C@@]12C` [KOLAVENIC ACID], for which the Activity in test [2] came out at 50%; in [20] it was 59%; in test [15], 7%; in [21], 8%. In test [18], the inhibition entry is “inactive”. Further, the IC50 was determined as 272 µM in the test with MDA-MB-231 and 265 µM in the test on WI-38. In addition, the fold change (FC) in test [22] was over 2. Also, in test [10], the “growth restoration (qualitative)” value is “Dose-dependent effect”.

Take `CCCc1cc(C(=O)N[C@H](Cc2ccc(-c3cccc(OC(F)(F)F)c3)nc2)C(=O)N[C@@H]2CCNC2)sc1C`: the “growth restoration (qualitative)” value in [10] is “Dose-dependent effect”.

Turning to `CCOC(=O)C1=C(C)NC(=S)NC1c1cccc(O)c1` (centres undefined), the inhibition result in test [23] is “inactive”.

The term IC50 denotes the concentration that gives 50% inhibition.
